# Screening results (PubChem BioAssay)
# An excerpt weighted towards active compounds, which were near 2% of everything screened.
# TROY NFkB inh: blocks TROY-dependent signaling in reporter cells | Q293 LMP1-TROYcd NF-kB luciferase reporter, 4 h | inhibition, % at 10 µM | hit rate 0.98% among 360,000 | AID 1347056;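 active = compounds whose plate-normalised and pattern-corrected inhibition of the luciferase reporter signal at the single screening dose is 50% or more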
# TWEAK Fn14 block: TWEAK-Fn14 signaling inhibition. TWEAK-stimulated Fn14 reporter cells, luciferase luminescence, 8 h. inhibition, % at 10 µM. hit rate 2% among 360,000. AID 1159606; in the data active = inhibition above about 50%
# XiGFP reactiv: X-chromosome reactivation activator. XiGFP mouse fibroblasts, % GFP-positive cells imaging, 3 d; cells co-treated with 5-aza-dC sensitizer; scaled so ellipticine positive control = 100%. activation, % at 7.58 µM. hit rate 0.055% among 360,000. AID 743238;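 active = mean normalized replicate activation at least 10% and every replicate at or above 10%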;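 also: 0% = median of on-plate neutral control wells and 100% = ellipticine 6 µM median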
#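 Assay system – SV40-immortalized XiGFP fibroblast cells, line 68-5-11 · Buffer or medium – DMEM supplemented with 5-aza-dC as sensitizing agent · Dosing – one concentration, pinned · Benchmarks – positive control ellipticine, 6 µM final · Times – 3 days compound exposure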
# CaV13 FRET inh: Primary screen for inhibitors of IQ motif and Ca2+-dependent inactivation inhibitor domain binding in CACNA1D, Förster resonance energy transfer in living cells, … | HEK cells, CFP/YFP FRET ICDI-IQ, plate reader, 10 min; percent FRET-ratio fall versus neutral wells | inhibition, % at 12.3 µM | hit rate 0.098% among 340,000;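 active = mean replicate inhibition of at least 30% and at least 1% of replicates passing that level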;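 also: 0% = median of the neutral control wells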
# LGR2 inh: blocks bursicon-induced cAMP signaling via Drosophila LGR2 | HEK293 LGR2, CRE-luciferase, bursicon-stimulated, 4 h | inhibition, % at 9.99 µM | hit rate 0.35% among 380,000;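 active = drop in luminescence signal, shown as inhibition above about 50% in the replicate tests, limit read from the data, passing the limit was not always enough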;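 also: agonist challenge used bursicon conditioned medium at about half maximal strength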
# The depositor's hits bear a star; u = inconclusive; x = no result shown.
SMILES,TROY NFkB inh,TWEAK Fn14 block,XiGFP reactiv,CaV13 FRET inh,LGR2 inh
Cc1onc(-c2ccccc2)c1CNC(=O)Nc1ccc(C(F)(F)F)cc1,50.4*,8.6,0.3,-5.1,20.9
Cc1ccc(NC(=O)CCCCCNS(=O)(=O)c2ccc(C)cc2)cc1,-13.9,15.3,0.2,-4.8,6.8
CCOC(=O)CN1C(=O)c2ccccc2C1=O,-5.7,1.8,x,-4.8,x
CCOc1cc(/C=C2\C(=O)ON=C2C)ccc1OCc1ccccc1,-16.7,60.6*,0.5,-5.7,-7.4
Nc1ccc2ccccc2c1[N+](=O)[O-],-1.6,-0.6,0.9,-6.3,-14.9
CC(=O)NC1Sc2ccccc2N=C1c1ccccc1 (configuration not stated),x,53.0*,x,-5.6,-49.4
O=C(N/C(=C/c1ccc(Cl)cc1)c1nc2ccccc2[nH]1)c1ccco1,-38.9,-16.5,0.2,-4.4,-17.5
c1ccc(NN=C2c3ccccc3-c3ccccc32)cc1,-25.1,-15.6,0.1,-5.5,-18.3
CCOC(=O)c1ccc(Oc2cn[nH]c2-c2ccc(O)cc2O)cc1,34.9,12.2,0.1,-2.6,3.1
CC1CCN(C(=O)c2cc3c(ccc4ccccc43)o2)CC1,41.3,60.8*,0.2,-5.7,u
CCOC(=O)/C(=C/C=C1\Sc2ccccc2N1CC)C(C)=O,-14.9,9.6,x,x,x
CC(=O)Nc1ccc(NC(=O)c2ccc(-c3ccnn3C)c3ccoc23)cc1,-0.7,1.2,0.0,-11.4,-20.3
CCOC(=O)c1c(C)[nH]c(C(=O)COC(=O)CCSc2ccccc2)c1C,5.4,-46.7,0.5,-6.8,-76.9
CCCc1cc(-c2[nH]ncc2-c2ccc3c(c2)OCCCO3)c(O)cc1O,44.0,48.1,x,-3.6,x
CCCNC(=O)[C@H]1[C@H](CO)[C@H]2Cn3c(ccc(-c4ccc(F)cc4)c3=O)[C@@H]1N2CC,x,x,0.0,x,10.6
CC(NC(=O)Nc1ccc(Cl)cc1)c1ccccc1 (configuration not stated),-34.1,7.3,0.0,-3.3,-11.0
c1ccc2nc(-c3nc4ccccc4o3)ccc2c1,58.3*,93.6*,x,-4.9,85.3*
CC(=O)C1=C(c2ccc(Br)cc2)C(=O)c2ccccc2C1=O,56.5*,102.7*,-0.1,-3.3,99.1*
CC1=[N+](C)c2c(ccc3cccnc23)C1(C)C,45.5,78.4*,u,-43.1,u
CN1[C@@H]2Cn3c(ccc(-c4cccc(F)c4)c3=O)[C@H]1[C@@H](C(=O)N1CCCCC1)[C@@H]2CO,x,x,-0.1,x,-3.8
COC(=O)/C=c1\[nH]c2nnc(C)n2c1=O,50.1*,-11.8,0.0,-3.6,11.7
CCCNC(=O)N(C)C[C@H]1Oc2cc(-c3ccccc3F)ccc2S(=O)(=O)N([C@H](C)CO)C[C@@H]1C,x,x,0.4,x,9.2
CC1CN(Cc2nc3c(c(=O)n(C)c(=O)n3C)n2CCCO)CC(C)O1 (configuration not stated),-0.3,-18.6,x,-3.4,x
COc1cc(C(=O)Nc2ccc3nc(N4CCN(C)CC4)cc(C)c3c2)cc(OC)c1OC,-10.2,-28.5,0.2,-19.2,21.5
COC(=O)[C@H]1[C@@H](O)[C@@]2(O)c3c(OC)cc(OC)cc3O[C@@]2(c2ccc(OC)cc2)[C@@H]1c1ccc(F)cc1,x,x,0.5,-4.7,86.4*
SMILES,TROY NFkB inh,TWEAK Fn14 block,XiGFP reactiv,CaV13 FRET inh,LGR2 inh
O=C(CCNS(=O)(=O)c1ccc(Br)cc1)NCCc1ccccc1,0.8,-8.0,4.6,-2.2,3.3
CCOc1ccc2nc(NC(=O)Nc3ccccc3)sc2c1,-44.1,6.9,x,-7.5,x
CC(=O)N/C(=N/c1nc(C)cc(C)n1)Nc1ccc(NC(C)=O)cc1,-19.8,-16.2,x,x,x
CC(C)(C)NS(=O)(=O)c1cc(C(=O)Nc2sccc2C#N)ccc1Cl,39.5,51.5*,0.4,-6.0,22.5
CCCN1CCN(C(=O)c2ccc(CS(=O)c3ccc(Br)cc3)o2)CC1 (configuration not stated),1.8,19.1,0.0,35.1*,20.0
COc1cccc(C(=O)COc2cccc(NC(=O)c3cccc([N+](=O)[O-])c3)c2)c1,x,63.9*,x,x,x
COc1cccc(/C=N/n2c(C3CCCCC3)n[nH]c2=S)c1,31.5,52.2*,0.0,-4.6,1.1
Cc1sc(-c2ccccn2)nc1OC(=O)c1ccc(Cl)cc1,58.4*,28.4,x,-4.0,x
COC(=O)C1=C(C)NC(=O)NC1c1ccc(OC)c(OC)c1 (configuration not stated),15.1,-5.0,0.0,-4.1,7.8
COc1ccc2cnn(CCOc3ccccc3)c(=O)c2c1OC,32.5,51.4*,x,-1.5,x
O=C(Nc1ccc(Oc2ccccc2)cc1)c1ccc2sc([C@H]3C[C@H](O)[C@@H](CO)O3)nc2c1,51.7*,95.4*,0.4,-5.0,25.0
Cc1ccc(NC(=O)COc2cccc(C)c2C)cc1S(=O)(=O)N1CCCCCC1,29.1,21.3,0.2,-6.1,1.8
COc1ccc2oc(-c3ccccc3)cc(=O)c2c1,4.9,73.8*,x,x,63.9*
CCOC(=O)c1sc(NC(=O)c2cccc(S(=O)(=O)N3CCc4ccccc43)c2)c(C#N)c1C,52.9*,47.6,0.5,-6.5,38.4
N#C/C(=C\c1cc2ccccc2nc1N1CCOCC1)C(=O)Nc1ccc(N2CCOCC2)cc1,57.7*,23.3,0.0,-4.8,5.7
Cc1ccc2nc(NC(=O)C3CCN(S(=O)(=O)c4cccs4)CC3)sc2c1,39.6,79.5*,x,-3.5,33.9
CC[n+]1c(C=C2C=C(C)OC(C)=C2)sc2ccccc21,35.5,19.9,56.6*,-5.2,21.3
